Screens (PubChem)
Sampled rows, rich in hits. Any-hit rate of the full collection: about 1.8%.
HTRA1 inhibitor: inhibitors of human serine peptidase HTRA1. Q92743. recombinant HTRA1, FP-rhodamine activity-based probe, fluorescence polarization. inhibition, % at 5.96 µM. 340,000 tested, 0.5% active. AID 504803; in the data active = inhibition above about 36%
SIAE inh: inhibitors of human sialic acid acetylesterase SIAE. SIAE FP-Rh probe binding, fluorescence polarization. AID 1053197. inhibition, % at 9.66 µM. 370,000 tested, 0.69% active;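 active = inhibition above a cutoff: mean of compounds within the control limits plus 3 SD of those, cut at about 17% in these data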
PME-1 inh: PME-1 (human) inhibition. AID 2130. 320,000 tested, 0.53% active. inhibition, % at 5.9 µM. recombinant PME-1, FP-Rh probe fluorescence polarization;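 active = inhibition above the campaign mean of all compounds plus 3 SD, cut at about 26% in these data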;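 note: competitive labeling of PME-1 active site by serine hydrolase directed probe; inhibitors block probe labeling so polarization falls and inhibition rises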
Target sequence (Q9Y570 whole entry, looked up): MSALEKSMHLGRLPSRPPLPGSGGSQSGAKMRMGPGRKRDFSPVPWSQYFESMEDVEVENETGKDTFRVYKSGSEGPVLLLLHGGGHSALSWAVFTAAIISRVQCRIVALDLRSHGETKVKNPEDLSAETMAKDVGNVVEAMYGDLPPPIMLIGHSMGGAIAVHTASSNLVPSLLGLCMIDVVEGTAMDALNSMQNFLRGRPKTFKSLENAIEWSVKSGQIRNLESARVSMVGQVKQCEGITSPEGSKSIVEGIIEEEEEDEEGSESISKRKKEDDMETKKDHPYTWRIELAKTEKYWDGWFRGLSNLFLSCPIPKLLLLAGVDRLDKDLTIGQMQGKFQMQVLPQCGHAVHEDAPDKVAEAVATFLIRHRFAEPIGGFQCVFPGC
TCR-CD3 inh: human TCR-CD3 binding inhibition; TAMRA-labeled TCR probe fluorescence, biochemical; inhibition, % at 9.4 µM; 360,000 tested, 0.37% active; in the data active = inhibition above about 19%;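 note: recombinant mutant TCR 2C K166C tagged with TAMRA read by polarization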
Fam108B counter: blocks mouse Fam108B hydrolase in RBBP9 counter-screen; recombinant Fam108B, FP-Rh probe fluorescence polarization; inhibition, % at 9.51 µM; 300,000 tested, 0.33% active; AID 1947;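 active = inhibition above the screen mean inhibition plus 3 SD, computed separately per campaign, cut at about 18% in these data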;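 note: inhibitors lower polarization as less probe binds the enzyme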
ABHD4 inh: inhibits mouse alpha/beta hydrolase domain 4 | 370,000 tested, 0.54% active | inhibition, % at 8.92 µM | AID 720543 | purified mABHD4, FP-Rh probe fluorescence polarization | Q8VD66;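 active = inhibition exceeding the mean over every tested compound plus 3 SD, cut at about 30% in these data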
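system = mouse ABHD4 enzyme, wild type | medium = HEPES pH 7.0, NaCl, Pluronic buffer | also added = FP-Rh probe | incubation = Enzyme–compound pre-incubation 45 min, then probe 60 min, both 25 °C | technique = fluorescence polarization, excitation 525 nm, emission 598 nm, BODIPY TMR filters | controls = S159A mutant high control, sample median low control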
ABHD4 confirm: confirmation of mouse ABHD4 inhibitors; shares compounds with ABHD4 inh; purified mABHD4, FP-Rh probe fluorescence polarization; 1,800 tested, 55% active; inhibition, % at 8.92 µM; AID 720658;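 active = mean inhibition across replicates above the hit cutoff set in the primary screen, cut at about 30% in these data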
Of the large screens only hits and unclear results are named; the others gave an inactive call (follow-up assays come after a bar, where shown).

O=C(O)CCC(=O)Nc1ccc(N2CCCCCC2)cc1	ABHD4 inh 31.5 | ABHD4 confirm inactive
NC(=O)c1ccc(NCC2CCCO2)c([N+](=O)[O-])c1 (configuration not stated)	none
CC(=O)N1C(=O)N(C(C)=O)C2C1N(C)C(=O)N2C(C)=O (configuration not stated)	none
CCn1nnnc1NCc1ccc(N2CCCC2)cc1	none
Oc1ccc(Cl)cc1Nc1nc(NCC2CCCO2)c2ccccc2n1 (configuration not stated)	ABHD4 inh 35.4 | ABHD4 confirm 31.0
O=c1[nH]c2cc(Cl)cc([N+](=O)[O-])c2c2ccc(Cl)cc12	none (no result: PME-1 inh, Fam108B counter)
COc1ccc(-n2c(COc3ccccc3)nnc2SCC(=O)Nc2ccccc2-c2ccccc2)cc1	none (no result: HTRA1 inhibitor, PME-1 inh, TCR-CD3 inh, Fam108B counter)
CSC1=NC(C)(C)C=C(/C=C/c2ccc(Cl)cc2Cl)N1	none
O=C1C=C(Nc2ccccc2O)c2ccccc2C1=O	ABHD4 inh 47.7 | ABHD4 confirm inactive
NC(CO)c1csc(Nc2ccc(C(F)(F)F)cn2)n1 (configuration not stated)	none (no result: HTRA1 inhibitor, PME-1 inh, Fam108B counter)
Cc1cc(C)c(NS(=O)(=O)c2ccc3c(c2)NC(=O)CCS3)c(C)c1	none
CN(C(=S)NC(=O)C1CC1)c1ccc(O)cc1	ABHD4 inh 30 (no result: Fam108B counter) | ABHD4 confirm inactive
COC(=O)C1=C(C)N(Cc2cccc(C(F)(F)F)c2)C(=NCc2ccc3c(c2)OCO3)NC1c1ccc(Cl)cc1 (configuration not stated)	ABHD4 inh 39.9 (no result: HTRA1 inhibitor, PME-1 inh, Fam108B counter) | ABHD4 confirm 82.2
O=[N+]([O-])c1cccc(C=Nc2cccc3ccccc23)c1O	none
Cc1ccc(S(=O)(=O)NNC(=O)C(=O)NNc2ccccn2)cc1	ABHD4 inh 42.2 | ABHD4 confirm 34.6
CCCCCCCN(c1ccccc1)[C@@H]1C[C@H]2CCCC(=O)N3CC[C@@H](C1)[C@@H]23	ABHD4 inh 30.9 (no result: PME-1 inh, Fam108B counter) | ABHD4 confirm 53.3
CN=C1S/C(=C/c2cc(C)n(Cc3ccccc3)c2C)C(=O)N1C	none (no result: HTRA1 inhibitor, PME-1 inh, TCR-CD3 inh, Fam108B counter)
Cc1cc(C)cc(Nc2ccc(C(=O)O)cc2[N+](=O)[O-])c1	ABHD4 inh 32 | ABHD4 confirm 54
CC(C)=C1C(=O)NN(c2ccc(C)c(Cl)c2)C1=O	ABHD4 inh 36.9 | ABHD4 confirm inactive
Cc1ccccc1S(=O)(=O)NNC(=O)C(=O)NNc1ccccn1	ABHD4 inh 34.9 | ABHD4 confirm 33.3
N#C/C(=C\c1ccc(C(=O)O)cc1)c1nc2sc3c(c2c(=O)[nH]1)CCCC3	none (no result: PME-1 inh, Fam108B counter)
CC(=O)Nc1nc2cc3c(cc2s1)OCO3	none
COc1cc(/C=C/c2ccc3cccc(O)c3n2)c(Br)cc1O	PME-1 inh 27.9, ABHD4 inh 29.8 | ABHD4 confirm 69.0
C=c1[nH]cc(C(C)c2c(C)n(C)c3ccccc23)/c1=C/C (configuration not stated)	none (no result: HTRA1 inhibitor, PME-1 inh, TCR-CD3 inh, Fam108B counter)
Cc1ccc2c(c1)c(Sc1ccccc1)c(CC(=O)O)n2C	ABHD4 inh 30.3 | ABHD4 confirm 34.6
CC1CCC/C(=N/Nc2nc3ccccc3s2)C1 (configuration not stated)	ABHD4 inh 37.9 | ABHD4 confirm inactive
O=C(NCCc1ccc(O)c(Br)c1)c1ccc(Br)o1	none (no result: HTRA1 inhibitor, PME-1 inh, Fam108B counter)
CCN(CC)S(=O)(=O)c1cccc(C(=O)OC2CCOC2=O)c1 (configuration not stated)	none
COCCN1C=C2C(=O)C(C)(OC(=O)CCC(=O)OC)C(=O)C(Br)=C2C=C1c1ccc(OC)cc1 (configuration not stated)	none (no result: SIAE inh, TCR-CD3 inh, ABHD4 inh)
COc1ccc(-c2sc3cc4c(cc3c2C#CC2(N)CCCCC2)OCO4)cc1	ABHD4 inh 31.9 (no result: Fam108B counter) | ABHD4 confirm 29.9
COc1ccc(C(=O)Oc2cc(OC)cc(OC)c2C(C)=O)cc1	ABHD4 inh 38.1 | ABHD4 confirm 41.4
COC(=O)[C@]12C[C@H](CC(=O)N3CCCC3)C(=O)N(Cc3ccc(Cl)cc3Cl)C1=C[C@H](COCc1ccccc1)O[C@@H]2C	none (no result: HTRA1 inhibitor, PME-1 inh, TCR-CD3 inh, Fam108B counter)
O=C(CSC1=NNC(c2ccccn2)S1)Nc1cccc(Cl)c1 (configuration not stated)	ABHD4 inh 35.9 (no result: HTRA1 inhibitor) | ABHD4 confirm inactive
